Assay results pooled from the literature.
Lines come from different studies, so protocols differ.

| Compound | test | test system | setting | measurement | result |
| --- | --- | --- | --- | --- | --- |
| COc1ccc(NC(=O)N2CCCCN3[C@H](CN(C)C)[C@H](c4ccc(C#Cc5ccccc5)cc4)[C@@H]3C2)cc1 | – | mouse, plasma | intravenous | Vd | 29 L/kg |
| COc1cc(C(=O)NC2CCN(C)CC2)c(F)cc1Nc1ncc(C(F)(F)F)c(Oc2cccc3c2C(=O)N(C)C3)n1 | – | human, plasma | oral, 25 mg, multiple doses, once daily, patients | half-life | 27.9 h |
| CCN(CC)CCCC[C@H](NC(=O)[C@H](CC(C)C)NC(=O)[C@H](C)NC(=O)[C@H](Cc1ccccc1)NC(=O)c1ccc(C(C)(C)C)cc1)C(=O)N[C@@H](CO)C(=O)OC | – | male Swiss mouse, blood | intravenous, 3 mg/kg | Vd | 0.19 L/kg |
| CCCCCCCC(=O)NC[C@H](NC(=O)[C@H](CO)NC(=O)CN)C(=O)N[C@@H](Cc1ccccc1)C(=O)N[C@@H](CC(C)C)C(=O)N[C@@H](CO)C(=O)N1CCC[C@H]1C(=O)N[C@@H](CCC(=O)O)C(=O)O | chemical stability | PBS | 1 mM, 24 h, pH 7.4 | compound remaining | 100% |
| Cc1nonc1Cn1nnc2c(N3CC[C@H](O)C3)nc(C(C)(C)C)nc21 | – | C57BL/6 mouse, plasma | intravenous | Vd | 4.1 L/kg |
| CC(=C/C=C/C(C)=C/C(=O)O)/C=C1\CCCc2ccccc21 | – | human, plasma | oral, 10 mg, single dose, fasted, healthy volunteers | half-life | 5.76 h |
| C=CCNc1c(O)cc2c(O)c1C[C@@H](C)C[C@H](OC)[C@H](O)[C@@H](C)/C=C(\C)[C@H](OC(N)=O)[C@@H](OC)/C=C\C=C(/C)C(=O)N2 | – | human, plasma | intravenous, 400 mg/m², patients, infusion | half-life | 2.27 h |
| CN[C@H](CC(C)C)C(=O)N[C@H]1C(=O)N[C@@H](CC(N)=O)C(=O)N[C@H]2C(=O)NC3C(=O)N[C@H](C(=O)N[C@H](C(=O)NCCC[N+](C)(C)C)c4cc(O)cc(O)c4-c4cc3ccc4O)[C@H](O)c3ccc(c(Cl)c3)Oc3cc2cc(c3OC2OC(CO)C(O)[C@H](O)[C@@H]2O[C@H]2CC(C)(NCc3ccc(-c4ccc(Cl)cc4)cc3)[C@H](O)[C@H](C)O2)Oc2ccc(cc2Cl)[C@H]1O (some centres unmarked) | – | mouse, plasma | intravenous, 10 mg/kg | Vd | 1.25 L/kg |
| Cc1nc([C@@](C)(CC2CC2)NC(=O)c2cc(OCC(F)(F)F)c(C3CC3)cn2)no1 | – | C57BL/6 mouse, plasma | intravenous | Vd | 4 L/kg |
| N=C(N)NCCC[C@@H](NC(=O)[C@@H](N)Cc1ccccc1)C(=O)N[C@@H](Cc1ccccc1)C(=O)N[C@@H](CCCCN)C(N)=O | – | human, plasma | subcutaneous, 25 mg, multiple doses, once daily, patients | half-life | 4 h |
| Nc1ncnc2c1ncn2[C@@H]1O[C@@H]2COP(=O)([S-])O[C@@H]3[C@H](O)[C@@H](COP([O-])(=S)O[C@H]2[C@H]1O)O[C@H]3n1cnc2c(N)ncnc21.[Na+].[Na+] (some centres unmarked) | chemical stability, HPLC | bovine, serum | – | half-life | 67 h |
